Reference: ChEMBL document CHEMBL3351332 (J Med Chem, 2014)

Assays:
Cannabinoid receptor 1 [1] = biological target: T1, Cannabinoid receptor 1 (Homo sapiens, UniProt P21554); assay: Antagonist activity at human CB1 receptor stably expressed in RD-HGA16 cells assessed as inhibition of CP55,940-induced calcium mobilization after 15 mins by FLIPR assay; type: functional, cell-based
Cannabinoid receptor 2 [2] = biological target: T2, Cannabinoid receptor 2 (Homo sapiens, UniProt P34972); assay: Antagonist activity at human CB2 receptor stably expressed in CHO-RD-HGA16 cells assessed as inhibition of CP55,940-induced calcium mobilization after 15 mins by FLIPR assay; type: functional, cell-based
T2 sequence (P34972 whole entry): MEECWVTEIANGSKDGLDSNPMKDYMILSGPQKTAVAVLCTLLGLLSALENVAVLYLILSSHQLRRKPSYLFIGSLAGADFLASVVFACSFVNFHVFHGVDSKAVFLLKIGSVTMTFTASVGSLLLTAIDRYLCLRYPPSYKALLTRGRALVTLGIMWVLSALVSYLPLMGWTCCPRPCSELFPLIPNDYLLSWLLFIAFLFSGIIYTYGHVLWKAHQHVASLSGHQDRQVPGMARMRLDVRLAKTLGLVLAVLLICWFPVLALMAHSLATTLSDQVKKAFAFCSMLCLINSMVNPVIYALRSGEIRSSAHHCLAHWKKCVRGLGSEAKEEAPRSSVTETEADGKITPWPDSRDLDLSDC

Cannabinoid receptor 1 [3] = biological target: T1, Cannabinoid receptor 1; assay: Agonist activity at human CB1 receptor stably expressed in RD-HGA16 cells assessed as calcium mobilization at 10000 nM after 15 mins by FLIPR assay relative to CP55,940; type: functional, cell-based
Summary of the method: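 Cells plated at 25 000/well the day before in Ham's F12 with 10% FBS, then loaded 45 min at 37 °C with Calcium 5 dye in HBSS/20 mM HEPES/2.5 mM probenecid, pH 7.4. Vehicle pretreatment for 15 min at 37 °C; test compound added on-line, fluorescence read every 1 s over 90 s.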

Cannabinoid receptor 2 [4] = biological target: T2, Cannabinoid receptor 2; assay: Antagonist activity at human CB2 receptor stably expressed in CHO-RD-HGA16 cells assessed as inhibition of CP55,940-induced calcium mobilization at 10000 nM after 15 mins by FLIPR assay; type: functional, cell-based
Cannabinoid receptor 1 [5] = biological target: T1, Cannabinoid receptor 1; assay: Displacement of [3H]CP55,940 from human CB1 receptor expressed in HEK293 cells after 1 hr by scintillation counting relative to control; type: cell-based
Cannabinoid receptor 1 [6] = biological target: T1, Cannabinoid receptor 1; assay: Displacement of [3H]CP55,940 from human CB1 receptor expressed in HEK293 cells after 1 hr by scintillation counting; type: cell-based
Cannabinoid receptor 1 [7] = biological target: T1, Cannabinoid receptor 1; assay: Allosteric modulation at human CB1 receptor stably expressed in RD-HGA16 cells assessed as inhibition of CP55,940-induced calcium mobilization after 15 mins by FLIPR assay; type: functional, cell-based
Summary of the method: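 Cells plated the day before at 25 000/well and loaded 45 min at 37 °C with Calcium 5 dye in HBSS/20 mM HEPES/2.5 mM probenecid, pH 7.4. Fluorescence was read every 1 s for 90 s.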

T1 sequence (P21554 whole entry): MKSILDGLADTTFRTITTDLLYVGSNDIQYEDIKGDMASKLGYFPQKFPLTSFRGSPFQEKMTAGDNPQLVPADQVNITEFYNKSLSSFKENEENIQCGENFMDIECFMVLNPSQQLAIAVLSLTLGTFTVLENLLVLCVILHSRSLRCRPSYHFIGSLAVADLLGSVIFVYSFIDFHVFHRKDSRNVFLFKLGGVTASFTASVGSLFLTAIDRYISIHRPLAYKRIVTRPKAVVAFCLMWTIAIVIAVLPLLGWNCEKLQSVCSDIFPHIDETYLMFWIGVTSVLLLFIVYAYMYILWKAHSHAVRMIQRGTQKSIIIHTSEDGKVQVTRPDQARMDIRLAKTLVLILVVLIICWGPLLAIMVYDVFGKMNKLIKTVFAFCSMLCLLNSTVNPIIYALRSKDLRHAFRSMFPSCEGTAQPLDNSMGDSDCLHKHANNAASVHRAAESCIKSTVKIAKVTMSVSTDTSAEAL

SMILES	inhibition (Cannabinoid receptor 1 [1])	IC50 (Cannabinoid receptor 2 [2])	IC50 (Cannabinoid receptor 1 [1])	Activity (Cannabinoid receptor 1 [3])	inhibition (Cannabinoid receptor 2 [4])	Emax (Cannabinoid receptor 1 [5])	EC50 (Cannabinoid receptor 1 [6])	Activity (Cannabinoid receptor 1 [7])
CCc1c(C(=O)NCCc2ccc(N3CCCCC3)cc2)[nH]c2ccc(Cl)cc12	Dose-dependent effect	–	–	–	–	–	–	–
COc1cc(NC(=O)Nc2cccc(-c3cccc(N4CCCC4)n3)c2)cc(OC)c1OC	–	> 10000 nM	> 10000 nM	< 15%	–	–	–	–
CCCCN(CCCC)c1cccc(-c2cccc(NC(=O)Nc3ccc(Cl)cc3)c2)n1	–	–	693 nM	< 15%	< 35%	–	–	–
O=C(Nc1cccc(-c2cccc(N3CCCC3)n2)c1)Nc1cccc2ccccc12	–	–	> 10000 nM	< 15%	< 35%	–	–	–
O=C(Nc1ccc([N+](=O)[O-])cc1)Nc1cccc(-c2cccc(N3CCCC3)n2)c1	–	–	100 nM	27.9%	< 35%	–	–	–
CNc1cccc(-c2cccc(NC(=O)Nc3ccc(Cl)cc3)c2)n1	–	–	317 nM	< 15%	< 35%	–	–	–
O=C(Nc1cccc(-c2cccc(N3CCCC3)n2)c1)Nc1ccc(Cl)c(Cl)c1	–	> 10000 nM	161 nM	< 15%	–	–	–	–
CCCCCCNc1cccc(-c2cccc(NC(=O)Nc3ccc(Cl)cc3)c2)n1	–	–	1360 nM	< 15%	< 35%	–	–	–
O=C(Nc1cccc(-c2cccc(N3CCCC3)n2)c1)Nc1ccc2ccccc2c1	–	–	888 nM	< 15%	< 35%	–	–	–
O=C(Nc1ccc(F)cc1)Nc1cccc(-c2cccc(N3CCCC3)n2)c1	–	–	32 nM	23.2%	< 35%	172%	207 nM	–
O=C(Nc1ccc(Cl)cc1)Nc1cccc(-c2cccc(N3CCCC3)n2)c1	Dose-dependent effect	> 10000 nM	–	28.2%	–	174%	–	–
CCNc1cccc(-c2cccc(NC(=O)Nc3ccc(Cl)cc3)c2)n1	–	–	181 nM	< 15%	< 35%	–	–	–
CCN(C)c1cccc(-c2cccc(NC(=O)Nc3ccc(Cl)cc3)c2)n1	–	–	53.7 nM	< 15%	< 35%	–	–	–
CCCNc1cccc(-c2cccc(NC(=O)Nc3ccc(Cl)cc3)c2)n1	–	–	311 nM	19.6%	< 35%	–	–	–
O=C(Nc1ccc(Br)cc1)Nc1cccc(-c2cccc(N3CCCC3)n2)c1	–	–	98 nM	< 15%	< 35%	–	–	–
Cc1cc(C)cc(NC(=O)Nc2cccc(-c3cccc(N4CCCC4)n3)c2)c1	–	–	1880 nM	< 15%	< 35%	–	–	–
CCN(CC)c1cccc(-c2cccc(NC(=O)Nc3ccc(Cl)cc3)c2)n1	–	–	125 nM	< 15%	< 35%	–	–	–
CC(=O)Nc1cccc(-c2cccc(NC(=O)Nc3ccc(Cl)cc3)c2)n1	–	5120 nM	251 nM	47%	–	–	–	–
CN(C)c1ccc(NC(=O)Nc2cccc(-c3cccc(N4CCCC4)n3)c2)cc1	–	–	1640 nM	< 15%	< 35%	–	–	–

SMILES	inhibition (Cannabinoid receptor 1 [1])	IC50 (Cannabinoid receptor 2 [2])	IC50 (Cannabinoid receptor 1 [1])	Activity (Cannabinoid receptor 1 [3])	inhibition (Cannabinoid receptor 2 [4])	Emax (Cannabinoid receptor 1 [5])	EC50 (Cannabinoid receptor 1 [6])	Activity (Cannabinoid receptor 1 [7])
O=C(Nc1ccccc1)Nc1cccc(-c2cccc(N3CCCC3)n2)c1	–	–	166 nM	< 15%	< 35%	–	–	–
CCCN(C)c1cccc(-c2cccc(NC(=O)Nc3ccc(Cl)cc3)c2)n1	–	–	156 nM	< 15%	< 35%	–	–	–
O=C(Nc1ccc(Cl)cc1)Nc1cccc(-c2cccc(NC3CCCC3)n2)c1	–	> 10000 nM	501 nM	35%	–	–	–	–
COc1ccc(NC(=O)Nc2cccc(-c3cccc(N4CCCC4)n3)c2)cc1	–	–	189 nM	< 15%	< 35%	–	–	–
O=C(Nc1ccc(Cl)nc1)Nc1cccc(-c2cccc(N3CCCC3)n2)c1	–	–	135 nM	< 15%	< 35%	196%	408 nM	–
Cc1ccc(NC(=O)Nc2cccc(-c3cccc(N4CCCC4)n3)c2)cc1	–	–	203 nM	< 15%	< 35%	–	–	–
Cc1cccc(C)c1NC(=O)Nc1cccc(-c2cccc(N3CCCC3)n2)c1	–	–	> 10000 nM	< 15%	< 35%	–	–	–
O=C(Nc1cc(Cl)cc(Cl)c1)Nc1cccc(-c2cccc(N3CCCC3)n2)c1	–	> 10000 nM	716 nM	22.2%	–	–	–	–
O=C(Nc1cccc(-c2cccc(N3CCCC3)n2)c1)Nc1ccc2c(c1)OCO2	–	–	312 nM	< 15%	< 35%	–	–	–
CCc1ccccc1NC(=O)Nc1cccc(-c2cccc(N3CCCC3)n2)c1	–	–	> 10000 nM	< 15%	< 35%	–	–	–
O=C(Nc1cccc(Cl)c1)Nc1cccc(-c2cccc(N3CCCC3)n2)c1	–	–	228 nM	19.6%	< 35%	–	–	–
CC(C)c1ccccc1NC(=O)Nc1cccc(-c2cccc(N3CCCC3)n2)c1	–	–	> 10000 nM	< 15%	< 35%	–	–	–
CCCN(CCC)c1cccc(-c2cccc(NC(=O)Nc3ccc(Cl)cc3)c2)n1	–	–	372 nM	29%	< 35%	–	–	–
CCCCCNc1cccc(-c2cccc(NC(=O)Nc3ccc(Cl)cc3)c2)n1	–	–	867 nM	< 15%	< 35%	–	–	–
N#Cc1ccc(NC(=O)Nc2cccc(-c3cccc(N4CCCC4)n3)c2)cc1	–	> 10000 nM	33 nM	30%	–	172%	55.2 nM	Dose-dependent effect
O=C(Nc1ccc(Cl)cc1)Nc1cccc(-c2cccc(N3CCCCC3)n2)c1	–	> 10000 nM	95 nM	35%	–	132%	–	–
CN(C)c1cccc(-c2cccc(NC(=O)Nc3ccc(Cl)cc3)c2)n1	–	–	27.4 nM	< 15%	< 35%	184%	663 nM	Dose-dependent effect
CCCCN(C)c1cccc(-c2cccc(NC(=O)Nc3ccc(Cl)cc3)c2)n1	–	–	104 nM	22.1%	< 35%	–	–	–
CCCCNc1cccc(-c2cccc(NC(=O)Nc3ccc(Cl)cc3)c2)n1	–	–	93 nM	26.5%	< 35%	161%	1520 nM	–
